Read-outs that look alike come from different tables or passages of the source.

Experimental findings from paper PMC3746001 (ACS chemical biology, 2013) are described below.

Experiment [1] concerns hpol η. The experiment is described as follows: Steady-state kinetic analysis of hpol η activity in the presence of inhibitor. It is filed as biochemical, human. As to conditions: for kcat: varying dTTP. A digest of the protocol: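 Recombinant hpol η (His/GST-tagged in E. coli BL21(DE3), nickel then GST affinity, GST cleaved) in the fluorescence strand-displacement assay (TAMRA-labelled displaced strand), in 50 mM Tris pH 8.0, 40 mM NaCl, 2 mM DTT, 0.01% Tween-20. dTTP was 1–100 µM and inhibitor 0 or 1–50 µM. RFU were converted to product, linear velocities fit to a hyperbola and corrected for enzyme concentration to give kcat and Km,dTTP.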

The target in experiment [2] is Human DNA polymerase beta (hpol β) (Homo sapiens, UniProt P06746). The experiment is described as follows: Fluorescence-based polymerase assay, hpol β. Type of experiment: biochemical.
The target of experiment [3] is T1, Dpo4 (Saccharolobus solfataricus, UniProt Q97W02).
T1 sequence (Q97W02 1-352): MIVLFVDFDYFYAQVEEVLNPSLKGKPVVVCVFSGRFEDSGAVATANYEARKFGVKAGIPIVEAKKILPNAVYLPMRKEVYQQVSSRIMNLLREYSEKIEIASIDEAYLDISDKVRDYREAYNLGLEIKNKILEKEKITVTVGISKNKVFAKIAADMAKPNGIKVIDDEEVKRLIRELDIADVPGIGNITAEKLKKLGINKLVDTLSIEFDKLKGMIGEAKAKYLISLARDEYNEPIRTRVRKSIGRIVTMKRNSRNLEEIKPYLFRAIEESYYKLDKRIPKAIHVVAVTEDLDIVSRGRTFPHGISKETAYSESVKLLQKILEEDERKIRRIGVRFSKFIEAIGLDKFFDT
The experiment is described as follows: Fluorescence-based polymerase assay, Dpo4. It is filed as biochemical, Sulfolobus solfataricus.

In experiment [4] the target is HIV-1 RT (Human immunodeficiency virus type 1 group M subtype B, UniProt P04585). The experiment is described as follows: Fluorescence-based polymerase assay, HIV-1 RT. Type of experiment: biochemical.
The target of experiment [5] is T2, hpol ι (Homo sapiens, UniProt Q9UNA4).
T2 sequence (Q9UNA4 26-446): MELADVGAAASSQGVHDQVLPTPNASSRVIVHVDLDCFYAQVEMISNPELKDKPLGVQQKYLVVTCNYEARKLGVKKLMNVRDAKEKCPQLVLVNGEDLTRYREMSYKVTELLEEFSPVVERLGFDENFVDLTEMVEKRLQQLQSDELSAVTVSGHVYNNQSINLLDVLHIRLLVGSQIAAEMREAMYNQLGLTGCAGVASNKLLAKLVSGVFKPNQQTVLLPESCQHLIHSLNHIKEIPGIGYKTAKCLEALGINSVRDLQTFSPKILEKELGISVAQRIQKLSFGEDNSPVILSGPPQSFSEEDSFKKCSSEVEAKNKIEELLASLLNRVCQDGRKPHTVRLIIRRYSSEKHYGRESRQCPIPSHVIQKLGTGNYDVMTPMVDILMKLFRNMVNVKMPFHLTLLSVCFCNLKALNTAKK
The experiment is described as follows: Fluorescence-based polymerase assay, hpol ι. Type of experiment: biochemical.

The target of experiment [6] is T3, hetero-dimeric hpol γ (Homo sapiens, UniProt P54098).
T3 sequence (P54098 1-1239): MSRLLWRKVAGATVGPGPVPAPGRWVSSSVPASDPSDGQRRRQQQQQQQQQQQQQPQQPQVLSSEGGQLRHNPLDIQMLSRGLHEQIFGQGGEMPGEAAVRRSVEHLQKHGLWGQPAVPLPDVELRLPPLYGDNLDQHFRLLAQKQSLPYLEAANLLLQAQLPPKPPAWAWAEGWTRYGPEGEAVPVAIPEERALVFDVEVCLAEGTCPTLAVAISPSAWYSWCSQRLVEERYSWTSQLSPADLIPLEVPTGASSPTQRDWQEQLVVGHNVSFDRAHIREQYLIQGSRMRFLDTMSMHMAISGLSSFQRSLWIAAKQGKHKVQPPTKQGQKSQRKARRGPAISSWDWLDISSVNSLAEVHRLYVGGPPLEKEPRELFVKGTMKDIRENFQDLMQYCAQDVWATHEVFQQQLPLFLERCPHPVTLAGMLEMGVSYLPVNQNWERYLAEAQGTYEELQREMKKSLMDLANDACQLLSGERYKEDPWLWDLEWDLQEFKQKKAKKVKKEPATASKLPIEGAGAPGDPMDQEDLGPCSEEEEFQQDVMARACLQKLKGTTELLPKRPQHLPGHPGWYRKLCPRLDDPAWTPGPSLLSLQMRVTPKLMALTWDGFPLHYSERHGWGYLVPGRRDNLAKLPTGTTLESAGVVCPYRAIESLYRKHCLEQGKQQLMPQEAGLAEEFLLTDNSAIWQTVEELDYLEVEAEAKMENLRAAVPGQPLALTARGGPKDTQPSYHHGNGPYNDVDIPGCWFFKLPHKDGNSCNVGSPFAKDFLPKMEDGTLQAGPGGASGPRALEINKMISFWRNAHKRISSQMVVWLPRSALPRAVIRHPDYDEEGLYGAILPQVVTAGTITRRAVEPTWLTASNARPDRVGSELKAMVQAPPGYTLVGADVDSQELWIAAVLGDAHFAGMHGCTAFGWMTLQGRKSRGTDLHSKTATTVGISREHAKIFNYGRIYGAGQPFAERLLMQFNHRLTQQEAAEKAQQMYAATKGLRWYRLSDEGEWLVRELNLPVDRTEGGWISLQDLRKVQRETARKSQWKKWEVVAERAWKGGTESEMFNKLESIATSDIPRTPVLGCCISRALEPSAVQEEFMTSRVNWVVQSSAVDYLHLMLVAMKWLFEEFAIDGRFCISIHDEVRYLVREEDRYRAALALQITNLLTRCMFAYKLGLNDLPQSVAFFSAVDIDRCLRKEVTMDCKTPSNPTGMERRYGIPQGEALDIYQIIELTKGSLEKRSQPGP
T3 sequence (Q9UHN1 26-485 partner limits assumed): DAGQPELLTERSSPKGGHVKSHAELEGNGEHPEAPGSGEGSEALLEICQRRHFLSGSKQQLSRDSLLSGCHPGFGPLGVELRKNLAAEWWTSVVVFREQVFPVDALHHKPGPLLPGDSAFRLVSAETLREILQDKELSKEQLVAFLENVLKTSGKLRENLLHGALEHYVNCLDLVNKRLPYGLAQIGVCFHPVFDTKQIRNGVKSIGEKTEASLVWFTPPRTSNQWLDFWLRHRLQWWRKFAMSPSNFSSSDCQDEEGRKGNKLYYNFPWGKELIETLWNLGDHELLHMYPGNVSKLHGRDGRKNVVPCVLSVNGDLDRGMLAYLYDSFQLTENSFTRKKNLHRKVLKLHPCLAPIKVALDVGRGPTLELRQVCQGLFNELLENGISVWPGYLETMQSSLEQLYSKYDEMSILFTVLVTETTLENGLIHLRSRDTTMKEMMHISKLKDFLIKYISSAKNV
The experiment can be described thus: Fluorescence-based polymerase assay, hpol γ. It is filed as biochemical.

Regarding `O=C1NC(=S)NC(=O)C1=Cc1cn(C(=O)c2ccccc2Br)c2ccc(Cl)cc12` [ITBA-12, 5-((1-(2-bromobenzoyl)-5-chloro-1H-indol-3-yl)methylene)-2-thioxodihydropyrimidine-4,6(1H,5H)-dione], the Km was 6.7 ± 0.9 µM in experiment [1] (read-out: Km,dTTP, varying dTTP, [ITBA-12] 1 μM); 7.6 ± 1 µM in experiment [1] (read-out: Km,dTTP, varying dTTP, [ITBA-12] 10 μM); 8.5 ± 1.4 µM in experiment [1] (read-out: Km,dTTP, varying dTTP, [ITBA-12] 20 μM); 15 ± 2 µM in experiment [1] (read-out: Km,dTTP, varying dTTP, [ITBA-12] 40 μM); 26.7 ± 5.6 µM in experiment [1] (read-out: Km,dTTP, varying dTTP, [ITBA-12] 50 μM). Moreover, the kcat in experiment [1] ([ITBA-12] 1 μM) was found to be 0.065 ± 0.0017 s⁻¹; in experiment [1] ([ITBA-12] 10 μM) it was 0.0717 ± 0.0017 s⁻¹; in experiment [1] ([ITBA-12] 20 μM), 0.0667 ± 0.0033 s⁻¹; in experiment [1] ([ITBA-12] 40 μM) it was 0.07 ± 0.0033 s⁻¹; in experiment [1] ([ITBA-12] 50 μM) it was 0.0583 ± 0.005 s⁻¹. Besides, the IC50 in experiment [2] was 41 ± 24 µM; in experiment [3], ~80 µM; in experiment [4], ~80 µM; in experiment [5], ~80 µM; in experiment [6] it was 49 ± 6 µM. Moreover, in experiment [2] (hpol β versus hpol η), the “Fold difference in IC50 between hpol η and hpol β” value is reported as ~ 1.4 fold.
